Experimental data reported in ChEMBL document CHEMBL2311423, “Novel carbocyclic nucleoside analogs suppress glomerular mesangial cells proliferation and matrix protein accumulation through ROS-dependent mechanism in the diabetic milieu” (Bioorg Med Chem Lett, 2013).
The source made the active and inactive calls. No cut-off for these calls is given here.

Legend:
Assay type in all cases: functional
[1] = Antidiabetic nephropathic activity in rat glomerular mesangial cells assessed as reduction of high-glucose induced fibronectin expression at 1 uM treated 12 to 24 hrs after serum-deprivation measured after 24 hrs by Western blot analysis relative to beta-actin expression
[2] = Antidiabetic nephropathic activity in rat glomerular mesangial cells assessed as reduction of high-glucose induced fibronectin expression at 10 uM treated 12 to 24 hrs after serum-deprivation measured after 24 hrs by Western blot analysis relative to beta-actin expression
[3] = Antidiabetic nephropathic activity in rat glomerular mesangial cells assessed as reduction of high-glucose induced NADPH-dependent ROS production by measuring NADPH oxidase activity at 1 uM treated 12 after serum-deprivation measured after 24 hrs by DHE staining
Summary of the method: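 Rat glomerular mesangial cells serum-deprived 12 h, then given high glucose (25 mM) for 24 h with or without compound. NADPH-dependent superoxide generation (NADPH oxidase activity) measured in parallel with DHE staining. Superoxide expressed as relative light units per mg protein.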

[4] = organism: Rattus norvegicus; test: Antidiabetic nephropathic activity in rat glomerular mesangial cells assessed as reduction of high-glucose induced cell proliferation at 1 to 10 uM treated 12 after serum-deprivation measured after 24 hrs by MTT assay
Summary of the method: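 Rat glomerular mesangial cells serum-deprived 12 h, then given high glucose (25 mM) for 24 h with or without compound at different concentrations. Proliferation read by MTT assay after 24 h, compared against normal-glucose cells.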

SMILES	Activity [1]	Activity [2]	Activity [3]	Activity [4]
CC(=O)OC[C@@H]1C[C@@H](n2cc(C)c(=O)n(C(=O)c3ccccc3)c2=O)C[C@@H]1COC(C)=O	65 a.u.	40 a.u.		
CC(=O)OC[C@@H]1C[C@@H](n2ccc(=O)n(C(=O)c3ccccc3)c2=O)C[C@@H]1COC(C)=O	64 a.u.	57 a.u.		
CCOC(=O)[C@H]1C[C@H](n2cc(C)c(=O)n(C(=O)c3ccccc3)c2=O)C[C@H]1C(=O)OCC	68 a.u.	66 a.u.		
CCOC(=O)[C@H]1C[C@H](n2ccc(=O)n(C(=O)c3ccccc3)c2=O)C[C@H]1C(=O)OCC	26 a.u.	20 a.u.	Active	Active
CC(=O)OC[C@@H]1CC(n2cc(C)c(=O)n(C(=O)c3ccccc3)c2=O)C[C@H]1COC(C)=O (racemic)	59 a.u.	53 a.u.		
CC(=O)OC[C@@H]1CC(n2ccc(=O)n(C(=O)c3ccccc3)c2=O)C[C@H]1COC(C)=O (racemic)	55 a.u.	52 a.u.		
CCOC(=O)[C@@H]1CC(n2cc(C)c(=O)n(C(=O)c3ccccc3)c2=O)C[C@H]1C(=O)OCC (racemic)	25 a.u.	20 a.u.	Active	Active
CCOC(=O)[C@@H]1CC(n2ccc(=O)n(C(=O)c3ccccc3)c2=O)C[C@H]1C(=O)OCC (racemic)	67 a.u.	60 a.u.		
